Measured values as given in ChEMBL document CHEMBL1944546, “Structure-activity relationships of novel alkylides: 3-O-arylalkyl clarithromycin derivatives with improved antibacterial activities” (2012).
Converted amounts (≈) assume the structure as drawn.

How the values were obtained:
Staphylococcus aureus [1] = assay: Antibacterial activity against erythromycin-susceptible Staphylococcus aureus ATCC 29213 by broth microdilution method; assay type: functional
Summary of the method: (§1)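 MIC read by broth microdilution following CLSI (2010) guidance. The clinical isolates were identified by 16S rDNA sequencing and labelled by genotype and phenotype. S. aureus ATCC 29213 and S. pneumoniae ATCC 49619 were the control strains. Azithromycin, clarithromycin and 3-OH-clarithromycin were run as reference compounds.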

Staphylococcus aureus [2] = assay: Antibacterial activity against methicillin-, inducible MLS-resistant Staphylococcus aureus PU 32 by broth microdilution method
[3] = test system: Staphylococcus haemolyticus; assay: Antibacterial activity against methicillin-resistant, coagulase-negative, constitutive MLS-resistant Staphylococcus haemolyticus PU 19 by broth microdilution method; assay type: functional
Summary of the method: (§2)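 MIC by broth microdilution following CLSI (2010) recommendations, using clinical isolates identified by 16S rDNA sequencing and labelled by genotype and phenotype. S. aureus ATCC 29213 and S. pneumoniae ATCC 49619 were run as control strains, and azithromycin, clarithromycin and 3-OH-clarithromycin were tested as reference agents.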

Streptococcus pneumoniae [4] = assay: Antibacterial activity against efflux,penicillin-susceptible Streptococcus pneumoniae PU 09 by broth microdilution method; assay type: functional; summary of the method: as §1
Streptococcus pneumoniae [5] = assay: Antibacterial activity against penicillin-susceptible, constitutive MLS-resistant Streptococcus pneumoniae PU 27 by broth microdilution method; assay type: functional; summary of the method: as §2
Streptococcus pneumoniae [6] = assay: Antibacterial activity against penicillin-, constitutive MLS-resistant Streptococcus pneumoniae PU 11 by broth microdilution method; assay type: functional; summary of the method: as §2
Streptococcus pneumoniae [7] = assay: Antibacterial activity against erythromycin-susceptible Streptococcus pneumoniae ATCC 49619 by broth microdilution method; assay type: functional; summary of the method: as §1
[8] = test system: Streptococcus dysgalactiae; assay: Antibacterial activity against efflux, erythromycin-resistant Streptococcus dysgalactiae A 1 by broth microdilution method; assay type: functional; summary of the method: as §2
Streptococcus pyogenes [9] = assay: Antibacterial activity against constitutive MLS-resistant Streptococcus pyogenes A 2 by broth microdilution method; assay type: functional; summary of the method: as §2
Staphylococcus hominis = assay: Antibacterial activity against methicillin-resistant, coagulase-negative, inducible MLS-resistant Staphylococcus hominis E3 by broth microdilution method; assay type: functional; summary of the method: as §2
[10] = test system: Staphylococcus epidermidis; assay: Antibacterial activity against methicillin-susceptible, inducible MLS-resistant Staphylococcus epidermidis E1 by broth microdilution method; assay type: functional; summary of the method: as §2
Staphylococcus aureus [11] = assay: Antibacterial activity against methicillin-, constitutive MLS-resistant […] by broth microdilution method; assay type: functional; summary of the method: as §2
Staphylococcus aureus [12] = assay: Antibacterial activity against methicillin-susceptible, inducible MLS-resistant Staphylococcus aureus PU 64 by broth microdilution method; assay type: functional; summary of the method: as §2
Streptococcus pyogenes [13] = assay: Antibacterial activity against erythromycin-susceptible Streptococcus pyogenes A 3 by broth microdilution method; assay type: functional; summary of the method: as §1
[14] = test system: Staphylococcus epidermidis; assay: Antibacterial activity against methicillin-resistant, constitutive MLS-resistant Staphylococcus epidermidis E2 by broth microdilution method; assay type: functional; summary of the method: as §2

Structure (SMILES)	MIC (Staphylococcus aureus [1]) [µg/mL]	MIC (Staphylococcus aureus [2]) [µg/mL]	MIC [3] [µg/mL]	MIC (Streptococcus pneumoniae [4]) [µg/mL]	MIC (Streptococcus pneumoniae [5]) [µg/mL]	MIC (Streptococcus pneumoniae [6]) [µg/mL]	MIC (Streptococcus pneumoniae [7]) [µg/mL]	MIC [8] [µg/mL]	MIC (Streptococcus pyogenes [9]) [µg/mL]	MIC (Staphylococcus hominis) [µg/mL]	MIC [10] [µg/mL]	MIC (Staphylococcus aureus [11]) [µg/mL]	MIC (Staphylococcus aureus [12]) [µg/mL]	MIC (Streptococcus pyogenes [13]) [µg/mL]	MIC [14] [µg/mL]
CC[C@H]1OC(=O)[C@H](C)[C@@H](O/C=C\Cc2cncnc2)[C@H](C)[C@@H](O[C@@H]2O[C@H](C)C[C@H](N(C)C)[C@H]2O)[C@](C)(OC)C[C@@H](C)/C(=N\OCc2ccccc2)[C@H](C)[C@H]2OC(=O)O[C@@]21C	2 (≈ 2.38 µM)	1 (≈ 1.19 µM)	64 (≈ 76.3 µM)	1 (≈ 1.19 µM)	16 (≈ 19.1 µM)	32 (≈ 38.1 µM)	0.25 (≈ 0.298 µM)								
CC[C@H]1OC(=O)[C@H](C)[C@@H](OCC#Cc2cncnc2)[C@H](C)[C@@H](O[C@@H]2O[C@H](C)C[C@H](N(C)C)[C@H]2O)[C@](C)(OC)C[C@@H](C)/C(=N\O)[C@H](C)[C@@H](O)[C@]1(C)O	> 256	> 256	> 256	> 256	> 256	> 256	> 256	> 256	> 256	> 256	> 256	> 256	> 256	> 256	> 256
CC[C@H]1OC(=O)[C@H](C)[C@@H](OC/C=C/c2cncnc2)[C@H](C)[C@@H](O[C@@H]2O[C@H](C)C[C@H](N(C)C)[C@H]2O)[C@](C)(OC)C[C@@H](C)/C(=N\O)[C@H](C)[C@@H](O)[C@]1(C)O	> 256	> 256	> 256	32 (≈ 44.3 µM)	128 (≈ 177 µM)	> 256	16 (≈ 22.1 µM)	16 (≈ 22.1 µM)	> 256	> 256	> 256	> 256	> 256	8 (≈ 11.1 µM)	> 256
CC[C@H]1OC(=O)[C@H](C)[C@@H](OCCCc2cccnc2)[C@H](C)[C@@H](O[C@@H]2O[C@H](C)C[C@H](N(C)C)[C@H]2O)[C@](C)(OC)C[C@@H](C)/C(=N\OCc2ccccc2Cl)[C@H](C)[C@H]2OC(=O)O[C@@]21C	> 256	> 256	> 256	16 (≈ 18.3 µM)	32 (≈ 36.6 µM)	64 (≈ 73.2 µM)	8 (≈ 9.15 µM)	16 (≈ 18.3 µM)	32 (≈ 36.6 µM)	> 256	> 256	> 256	> 256	8 (≈ 9.15 µM)	> 256
CC[C@H]1OC(=O)[C@H](C)[C@@H](OC/C=C/c2cncnc2)[C@H](C)[C@@H](O[C@@H]2O[C@H](C)C[C@H](N(C)C)[C@H]2O)[C@](C)(OC)C[C@@H](C)/C(=N\O)[C@H](C)[C@H]2OC(=O)O[C@@]21C	8 (≈ 10.7 µM)	8 (≈ 10.7 µM)	> 256	4 (≈ 5.34 µM)	32 (≈ 42.7 µM)	> 256	0.5 (≈ 0.668 µM)	1 (≈ 1.34 µM)	> 256	> 256	> 256	> 256	4 (≈ 5.34 µM)	0.125 (≈ 0.167 µM)	> 256
CC[C@H]1OC(=O)[C@H](C)[C@@H](O/C=C\Cc2cncnc2)[C@H](C)[C@@H](O[C@@H]2O[C@H](C)C[C@H](N(C)C)[C@H]2O)[C@](C)(OC)C[C@@H](C)/C(=N\OCc2ccccc2Cl)[C@H](C)[C@H]2OC(=O)O[C@@]21C	8 (≈ 9.16 µM)	32 (≈ 36.6 µM)	64 (≈ 73.3 µM)			32 (≈ 36.6 µM)	0.25 (≈ 0.286 µM)								
CC[C@H]1OC(=O)[C@H](C)[C@@H](OC/C=C/c2cncnc2)[C@H](C)[C@@H](O[C@@H]2O[C@H](C)C[C@H](N(C)C)[C@H]2O)[C@](C)(OC)C[C@@H](C)/C(=N\OCc2ccccc2Cl)[C@H](C)[C@H]2OC(=O)O[C@@]21C	64 (≈ 73.3 µM)	64 (≈ 73.3 µM)	64 (≈ 73.3 µM)			32 (≈ 36.6 µM)	4 (≈ 4.58 µM)								
CC[C@H]1OC(=O)[C@H](C)[C@@H](OC/C=C/c2ccc(-n3ccnc3)cc2)[C@H](C)[C@@H](O[C@@H]2O[C@H](C)C[C@H](N(C)C)[C@H]2O)[C@](C)(OC)C[C@@H](C)/C(=N\OCc2ccccc2Cl)[C@H](C)[C@H]2OC(=O)O[C@@]21C	32 (≈ 34.1 µM)	32 (≈ 34.1 µM)	32 (≈ 34.1 µM)	16 (≈ 17.1 µM)	32 (≈ 34.1 µM)	32 (≈ 34.1 µM)	16 (≈ 17.1 µM)								
CC[C@H]1OC(=O)[C@H](C)[C@@H](OC/C=C/c2cncnc2)[C@H](C)[C@@H](O[C@@H]2O[C@H](C)C[C@H](N(C)C)[C@H]2O)[C@](C)(OC)C[C@@H](C)/C(=N\OCc2ccccc2)[C@H](C)[C@H]2OC(=O)O[C@@]21C	32 (≈ 38.1 µM)	32 (≈ 38.1 µM)	> 256	4 (≈ 4.77 µM)	64 (≈ 76.3 µM)	64 (≈ 76.3 µM)	2 (≈ 2.38 µM)								
CC[C@H]1OC(=O)[C@H](C)[C@@H](O/C=C\Cc2cncnc2)[C@H](C)[C@@H](O[C@@H]2O[C@H](C)C[C@H](N(C)C)[C@H]2O)[C@](C)(OC)C[C@@H](C)/C(=N\O)[C@H](C)[C@@H](O)[C@]1(C)O	0.064 (≈ 0.0885 µM)	0.064 (≈ 0.0885 µM)	> 256	0.25 (≈ 0.346 µM)	16 (≈ 22.1 µM)	128 (≈ 177 µM)	0.064 (≈ 0.0885 µM)								
CC[C@H]1OC(=O)[C@H](C)[C@@H](OC/C=C/c2cccnc2)[C@H](C)[C@@H](O[C@@H]2O[C@H](C)C[C@H](N(C)C)[C@H]2O)[C@](C)(OC)C[C@@H](C)/C(=N\OCc2ccccc2Cl)[C@H](C)[C@H]2OC(=O)O[C@@]21C	32 (≈ 36.7 µM)	32 (≈ 36.7 µM)	32 (≈ 36.7 µM)	8 (≈ 9.17 µM)	16 (≈ 18.3 µM)	16 (≈ 18.3 µM)	4 (≈ 4.58 µM)								
C=CCO[C@H]1[C@H](C)[C@@H](O[C@@H]2O[C@H](C)C[C@H](N(C)C)[C@H]2O)[C@](C)(OC)C[C@@H](C)C(=O)[C@H](C)[C@@H](O)[C@](C)(O)[C@@H](CC)OC(=O)[C@@H]1C	> 256	256 (≈ 406 µM)	> 256	64 (≈ 102 µM)	128 (≈ 203 µM)	> 256	32 (≈ 50.8 µM)								
CC[C@H]1OC(=O)[C@H](C)[C@@H](OCC#Cc2cncnc2)[C@H](C)[C@@H](O[C@@H]2O[C@H](C)C[C@H](N(C)C)[C@H]2O)[C@](C)(OC)C[C@@H](C)/C(=N\OCc2ccccc2Cl)[C@H](C)[C@H]2OC(=O)O[C@@]21C	32 (≈ 36.7 µM)	32 (≈ 36.7 µM)	32 (≈ 36.7 µM)			32 (≈ 36.7 µM)	16 (≈ 18.4 µM)								
CC[C@H]1OC(=O)[C@H](C)[C@@H](O)[C@H](C)[C@@H](O[C@@H]2O[C@H](C)C[C@H](N(C)C)[C@H]2O)[C@](C)(OC)C[C@@H](C)C(=O)[C@H](C)[C@@H](O)[C@]1(C)O	> 256	> 256	> 256	128 (≈ 217 µM)	128 (≈ 217 µM)	> 256	64 (≈ 109 µM)								
CC[C@H]1OC(=O)[C@H](C)[C@@H](OCC#Cc2cccnc2)[C@H](C)[C@@H](O[C@@H]2O[C@H](C)C[C@H](N(C)C)[C@H]2O)[C@](C)(OC)C[C@@H](C)/C(=N\OCc2ccccc2Cl)[C@H](C)[C@H]2OC(=O)O[C@@]21C	64 (≈ 73.5 µM)	64 (≈ 73.5 µM)	64 (≈ 73.5 µM)			32 (≈ 36.8 µM)	16 (≈ 18.4 µM)								
CC[C@H]1OC(=O)[C@H](C)[C@@H](O/C=C\Cc2cncnc2)[C@H](C)[C@@H](O[C@@H]2O[C@H](C)C[C@H](N(C)C)[C@H]2O)[C@](C)(OC)C[C@@H](C)/C(=N\OCc2ccccc2)[C@H](C)[C@@H](O)[C@]1(C)O	32 (≈ 39.4 µM)	4 (≈ 4.92 µM)	> 256	2 (≈ 2.46 µM)	32 (≈ 39.4 µM)	64 (≈ 78.7 µM)	2 (≈ 2.46 µM)								
C=CCO[C@H]1[C@H](C)[C@@H](O[C@@H]2O[C@H](C)C[C@H](N(C)C)[C@H]2O)[C@](C)(OC)C[C@@H](C)C(=O)N[C@H](C)[C@@H](O)[C@](C)(O)[C@@H](CC)OC(=O)[C@@H]1C	> 256	> 256	> 256	> 256	> 256	> 256	> 256								
C=CCO[C@H]1[C@H](C)[C@@H](O[C@@H]2O[C@H](C)C[C@H](N(C)C)[C@H]2O)[C@](C)(OC)C[C@@H](C)/C(=N\O)[C@H](C)[C@@H](O)[C@](C)(O)[C@@H](CC)OC(=O)[C@@H]1C	256 (≈ 397 µM)	128 (≈ 198 µM)	> 256	32 (≈ 49.6 µM)	128 (≈ 198 µM)	> 256	16 (≈ 24.8 µM)								
CC[C@H]1OC(=O)[C@H](C)[C@@H](OC/C=C/c2cncc3ccccc23)[C@H](C)[C@@H](O[C@@H]2O[C@H](C)C[C@H](N(C)C)[C@H]2O)[C@](C)(OC)C[C@@H](C)/C(=N\OCc2ccccc2Cl)[C@H](C)[C@H]2OC(=O)O[C@@]21C	64 (≈ 69.4 µM)	256 (≈ 277 µM)	128 (≈ 139 µM)	16 (≈ 17.3 µM)	32 (≈ 34.7 µM)	32 (≈ 34.7 µM)	16 (≈ 17.3 µM)								
